Reference: PMC11621760 (Proceedings of the National Academy of Sciences of the …, 2024)

What was measured:
[1] = molecular target: T1, AR (Homo sapiens, UniProt P10275); assay: AR transcriptional assays of the triazole series; format: cell-based; settings: SI Fig. S1B/C
T1 sequence (P10275 1-920): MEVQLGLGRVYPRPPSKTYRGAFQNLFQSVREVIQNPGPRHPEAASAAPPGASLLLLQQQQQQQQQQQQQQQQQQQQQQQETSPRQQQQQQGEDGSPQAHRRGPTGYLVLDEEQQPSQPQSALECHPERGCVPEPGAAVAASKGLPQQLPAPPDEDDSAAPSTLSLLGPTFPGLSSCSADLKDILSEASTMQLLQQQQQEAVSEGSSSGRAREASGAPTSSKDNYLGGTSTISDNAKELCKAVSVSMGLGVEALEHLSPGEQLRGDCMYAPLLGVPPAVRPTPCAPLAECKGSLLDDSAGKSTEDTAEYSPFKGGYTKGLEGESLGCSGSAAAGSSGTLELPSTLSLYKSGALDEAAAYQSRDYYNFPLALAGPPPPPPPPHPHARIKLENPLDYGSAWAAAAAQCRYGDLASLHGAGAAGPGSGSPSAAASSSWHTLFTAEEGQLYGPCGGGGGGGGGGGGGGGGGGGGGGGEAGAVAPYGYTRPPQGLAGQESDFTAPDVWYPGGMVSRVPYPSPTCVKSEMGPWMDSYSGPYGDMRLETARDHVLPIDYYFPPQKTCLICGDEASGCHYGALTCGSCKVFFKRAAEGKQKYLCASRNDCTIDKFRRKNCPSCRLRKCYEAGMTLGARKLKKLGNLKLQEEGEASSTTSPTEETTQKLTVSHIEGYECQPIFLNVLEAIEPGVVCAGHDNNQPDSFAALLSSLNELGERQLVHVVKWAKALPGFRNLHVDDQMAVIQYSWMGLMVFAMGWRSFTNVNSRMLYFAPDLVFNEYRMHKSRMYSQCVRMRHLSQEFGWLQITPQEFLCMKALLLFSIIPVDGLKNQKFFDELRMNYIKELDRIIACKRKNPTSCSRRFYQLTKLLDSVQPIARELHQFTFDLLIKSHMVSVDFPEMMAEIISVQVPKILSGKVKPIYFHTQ

[2] = once peak concentration is reached; cited from earlier work
[3] = test system: H3K27ac and AR 3D chromatin contacts; assay: AQuA-HiChIP; format: cell-based, human; settings: 24 h at 20 µM, LNCaP-AR
In short: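 LNCaP-AR cells grown in DMEM, 10% FBS, penicillin-streptomycin-glutamine, 37 °C, 5% CO2. MNase-based HiChIP for AR and H3K27ac with medium-salt washes and mouse chromatin spike-in for absolute quantification (AQuA). Paired-end sequencing to at least 200 million reads. Loops were filtered by distance, minimum AQuA-CPM and connection number, merged into clusters, and ranked by summed short- and long-range contacts.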

[4] = test system: 22Rv1 cells; assay: Cell growth; format: cell-based, human
[5] = Parallel Artificial Membrane Permeability Assay; format: in vitro ADME; settings: pH 6.5
[6] = molecular target: T2, hAR (Homo sapiens, UniProt P10275); settings: radioligand binding
T2 sequence (P10275 669-920 limits assumed): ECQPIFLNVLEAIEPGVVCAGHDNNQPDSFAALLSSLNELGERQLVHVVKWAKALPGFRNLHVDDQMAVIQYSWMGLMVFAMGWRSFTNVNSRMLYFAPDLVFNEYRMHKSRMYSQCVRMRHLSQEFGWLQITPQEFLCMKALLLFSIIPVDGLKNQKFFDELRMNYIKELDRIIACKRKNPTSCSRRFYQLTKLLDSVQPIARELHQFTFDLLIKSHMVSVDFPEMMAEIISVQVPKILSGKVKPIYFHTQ

[7] = molecular target: T3, progesterone receptor (PR) (Homo sapiens, UniProt P06401); assay: Radioligand binding assay, progesterone receptor
T3 sequence (P06401 1-933): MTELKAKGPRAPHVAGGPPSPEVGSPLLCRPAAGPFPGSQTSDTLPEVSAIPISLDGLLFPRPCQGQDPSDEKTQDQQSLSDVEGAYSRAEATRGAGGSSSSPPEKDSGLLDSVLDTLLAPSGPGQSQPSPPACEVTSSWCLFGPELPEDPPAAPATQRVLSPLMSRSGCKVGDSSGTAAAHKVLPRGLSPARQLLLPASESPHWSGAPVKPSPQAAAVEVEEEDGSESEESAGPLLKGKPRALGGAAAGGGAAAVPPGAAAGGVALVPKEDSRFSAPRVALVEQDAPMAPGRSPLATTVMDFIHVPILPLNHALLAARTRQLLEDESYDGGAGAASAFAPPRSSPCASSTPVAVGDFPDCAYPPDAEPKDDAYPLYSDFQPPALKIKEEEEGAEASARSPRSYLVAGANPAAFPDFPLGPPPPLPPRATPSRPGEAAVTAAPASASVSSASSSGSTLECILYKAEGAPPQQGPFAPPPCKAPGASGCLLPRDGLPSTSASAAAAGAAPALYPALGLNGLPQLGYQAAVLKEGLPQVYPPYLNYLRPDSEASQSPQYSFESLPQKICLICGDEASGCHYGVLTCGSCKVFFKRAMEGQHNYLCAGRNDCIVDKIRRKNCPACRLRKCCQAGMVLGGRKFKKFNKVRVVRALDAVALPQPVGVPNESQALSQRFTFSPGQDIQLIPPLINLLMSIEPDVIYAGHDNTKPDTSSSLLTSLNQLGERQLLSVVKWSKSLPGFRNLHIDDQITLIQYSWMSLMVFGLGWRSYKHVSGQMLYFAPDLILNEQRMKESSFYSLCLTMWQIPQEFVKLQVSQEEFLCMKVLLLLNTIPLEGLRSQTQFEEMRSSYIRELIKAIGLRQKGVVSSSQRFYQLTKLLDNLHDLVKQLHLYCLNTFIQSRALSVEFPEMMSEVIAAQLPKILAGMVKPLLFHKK
In short: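 Eurofins Panlabs radioligand binding with steroid hormone receptors and their respective ligands. Buffer: 50 mM Tris-HCl, 0.8 M NaCl, 10% glycerol, 2 mM dithiothreitol, 0.1% BSA, 2% EtOH, pH 7.4. Receptor-ligand incubation, then 15 min with hydroxyapatite slurry. Samples filtered, filters washed three times and counted for specifically bound ligand. Log concentration series gave Ki and IC50.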

[8] = molecular target: T1, AR; format: cell-based; settings: VCaP, CSS and 10 nM R1881
[9] = test system: LNCaP-AR cells; assay: Cell growth; format: cell-based, human
[10] = test system: LAPC4 xenograft; assay: LAPC4 xenograft growth in vivo; parameters: species or system mice; settings: 20 mg/kg via oral gavage, 42 days
[11] = molecular target: T4, GFP-AR (Homo sapiens, UniProt P10275); assay: GFP-AR construct nuclear translocation in human cell lines; format: cell-based; settings: CSS
T4 sequence (P10275 1-920): T1 sequence (P10275 1-920)

[12] = molecular target: T4, GFP-AR; format: cell-based; settings: murine 3108 cells expressing GFP-AR
[13] = Microsome metabolic assay; format: in vitro ADME; settings: in comparison to control compounds
[14] = Solubility / precipitation in solvents; format: physicochemical

Compound: Cn1cc(-c2ccc(CN3C(=S)N(c4ccc(C#N)c(C(F)(F)F)c4)C(=O)C3(C)C)cc2)nn1 [15b]
- anti-AR transcriptional activity (in words) [1]: dramatic loss in activity

Compound: CNC(=O)c1ccc(N2C(=S)N(c3ccc(C#N)c(C(F)(F)F)c3)C(=O)C2(C)C)cc1F [Enzalutamide, enzalutamide]
- half-life in patients [2]: around 5 days

Compound: CC(O)(CS(=O)(=O)c1ccc(F)cc1)C(=O)Nc1ccc(C#N)c(C(F)(F)F)c1 (stereo not drawn) [bicalutamide]
- H3K27ac long-range contacts at AR loops [3]: decreased long-range acetylation contacts at AR loops

Compound: CC1(C)C(=O)N(c2ccc(C#N)c(C(F)(F)F)c2)C(=S)N1Cc1ccc(-c2c[nH]nn2)cc1 [BG-15a]
- growth inhibition compared to enzalutamide [4]: more efficacious in inhibiting growth compared to enzalutamide
- drug recovery and cell permeability (PAMPA) [5]: performed similarly to each other and enzalutamide
- AR binding affinity (in words) [6]: strong AR binding affinity
- binding affinity to the PR (in words) [7]: nanomolar range binding affinity
- AR transcriptional activity (luciferase) [8]: dose-dependent decrease of AR activity
- growth inhibition compared to enzalutamide [9]: more efficacious in inhibiting growth compared to enzalutamide
- tumor growth [10]: inhibition of tumor growth
- AR nuclear translocation (GFP-AR construct) [11]: consistently stimulated AR nuclear translocation
- AR translocation to the nucleus (nuclear to cytoplasmic ratio, dose response) [12]: induced nuclear translocation at doses 100 nM to 10 µM
- microsomal half-life (in words) [13]: notably high half-life
- solubility (in words) [14]: limited
- H3K27ac long-range contacts at AR loops [3]: decreased long-range acetylation contacts at AR loops
